Data on six compounds can be found in ChEMBL document CHEMBL1141722, “Antioxidative and thrombolytic TMP nitrone for treatment of ischemic stroke” (2008).

Holding throughout (format): functional
Assay [1] is described as follows: Antioxidant activity assessed as inhibition of ROS-induced linoleic acid peroxidation at 2 mM after 15 mins at 100 degC by modified TBARS assay relative to control. A digest of the protocol:
(§1)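 Linoleic acid (1.5% in ethanol) diluted with twofold 200 mM PBS, pH 7.4, then incubated with 2.5 mM FeSO4 (0.2 mL) and test sample at 37 °C for 30 min. The reaction was stopped with 10% TCA and 0.67% TBA, then boiled 15 min. The MDA–TBA adduct in the supernatant was read at 532 nm. % inhibition = [(A−A1)/A]×100 versus control absorbance.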

Assay [2] can be described thus: Antioxidant activity assessed as inhibition of ROS-induced linoleic acid peroxidation at 1 mM after 15 mins at 100 degC by modified TBARS assay relative to control. Summed up:
as §1

A further assay relates to Platelet. As to the kind of experiment: Inhibition of ADP-induced New Zealand rabbit platelet aggregation at 2 mM treated for 1 min prior to ADP challenge by turbidimetric method relative to control. The following applies: Oryctolagus cuniculus. Summed up:
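New Zealand rabbit blood was anticoagulated with 3.8% citrate (9:1), and PRP was taken by centrifugation. PRP was pre-warmed at 37 °C for 1 min, then drug was added to 2 mM final. After 1 min of stirring, ADP (10 µM) was added and the reaction ran 4 min. Maximum change in light transmission was recorded turbidimetrically and expressed as % of drug-free control.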

Assay [3] in a line: Neuroprotective effect against H202-induced Sprague-Dawley rat cortical neuron injury assessed as cell viability at 1 mM treated 30 mins before H202 challenge measured after 24 hrs by MTT assay relative to control. Particulars: Cortical neurone. A digest of the protocol:
(§2)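 Cortices from 1–3-day-old Sprague–Dawley rats were digested with 0.25% […] at 37 °C, and cells were plated at 9×10^4/well in DMEM/10% FBS for 24 h plus 12 h. Drugs were added 30 min before 0.5 mM H2O2, then incubated 24 h at 37 °C, 5% CO2. Viability was measured by MTT 4 h, DMSO solubilization, A570, as % of untreated/saline control. Means ± SEM of three independent experiments.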

For assay [4], the system named is Rattus norvegicus. The assay is described as follows: Neuroprotective effect against middle cerebral artery occlusion-induced focal cerebral ischemia in Sprague-Dawley rat assessed as reduction in infarct area at 62 mg/kg, ip administered 1 hr after MCA occlusion measured after 24 hrs of reperfusion by TTC staining relative to control. Also noted: scale not given: the % may be the effect or the level left. Particulars: route intraperitoneal. A digest of the protocol: (§3)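 Female Sprague-Dawley rats (210–240 g) under chloral hydrate (400 mg/kg ip) underwent 2 h transient proximal MCA occlusion by intraluminal suture, then reperfusion. Drug or saline was given ip 1 h after occlusion. After 24 h of reperfusion, 2-mm brain slices were stained with 0.5% TTC for 30 min at 37 °C. Infarct area was expressed as % of total section area. Single-tail Student's t-test versus control.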

Assay [5] can be described thus: Neuroprotective effect against H202-induced Sprague-Dawley rat cortical neuron injury assessed as cell viability at 100 uM treated 30 mins before H202 challenge measured after 24 hrs by MTT assay. The following applies: Cortical neurone. Summed up:
as §2

Assay [6] can be described thus: Neuroprotective effect against H202-induced Sprague-Dawley rat cortical neuron injury assessed as cell viability at 1 to 1000 uM treated 30 mins before H202 challenge measured after 24 hrs by MTT assay. Particulars: Cortical neurone. A digest of the protocol:
as §2

For assay [7], the system named is Rattus norvegicus. As to the kind of experiment: Antithrombotic activity in Sprague-Dawley rat venous thrombus model assessed as inhibition of thrombus formation at 3.25 mg/kg, iv administered 2 hrs after ligation measured after 24 hrs relative to control.
Assay [8] concerns Rattus norvegicus. As to the kind of experiment: Neuroprotective effect against middle cerebral artery occlusion-induced focal cerebral ischemia in Sprague-Dawley rat assessed as reduction in infarct area at 80 mg/kg, ip administered 1 hr after MCA occlusion measured after 24 hrs of reperfusion by TTC staining relative to control. Also noted: scale not given: the % may be the effect or the level left. Particulars: route intraperitoneal. Summed up: as §3

Assay [9] in a line: Neuroprotective effect against H202-induced Sprague-Dawley rat cortical neuron injury assessed as cell viability up to 1 mM treated 30 mins before H202 challenge measured after 24 hrs by MTT assay. Particulars: Cortical neurone. A digest of the protocol: as §2
In assay [10] the test system is Rattus norvegicus. As to the kind of experiment: Neuroprotective effect against middle cerebral artery occlusion-induced focal cerebral ischemia in Sprague-Dawley rat assessed as reduction in infarct area at 65 mg/kg, ip administered 1 hr after MCA occlusion measured after 24 hrs of reperfusion by TTC staining relative to control. Further details: scale not given: the % may be the effect or the level left. The following applies: route intraperitoneal. A digest of the protocol:
as §3

In assay [11] the test system is Rattus norvegicus. The assay is described as follows: Neuroprotective effect against middle cerebral artery occlusion-induced focal cerebral ischemia in Sprague-Dawley rat assessed as reduction in infarct area at 50 mg/kg, ip administered 1 hr after MCA occlusion measured after 24 hrs of reperfusion by TTC staining relative to control. Also noted: scale not given: the % may be the effect or the level left. The following applies: route intraperitoneal. Summed up: as §3

For assay [12], the system named is Rattus norvegicus. As to the kind of experiment: Antithrombotic activity in Sprague-Dawley rat venous thrombus model assessed as inhibition of thrombus formation at 2 mg/kg, iv administered 2 hrs after ligation measured after 24 hrs relative to control.
Assay [13] concerns Rattus norvegicus. The assay is described as follows: Antithrombotic activity in rat venous thrombosis model assessed as inhibition of thrombus formation at 1.2 mg/kg.

Active and inactive are the calls of the source. The rule behind the calls is not given here.

Take `O=C1O[C@H]([C@@H](O)CO)C(O)=C1O`: the inhibition was found to be 53.2% in assay [1] and 43.3% in assay [2].

With `CC(=O)Oc1ccccc1C(=O)O` [ASPIRIN], the inhibition at 2000 µM with Platelet was determined as 24.8%.

For the compound `CC1=NN(c2ccccc2)C(=O)C1` [EDARAVONE], the inhibition at 2000 µM in the assay on Platelet is 32.4%. Further, the Activity in assay [3] worked out at 82%; in the assay with Rattus norvegicus [4], 52.5%. Also, the outcome in assay [5] was Active. Moreover, the inhibition was determined as 43.7% in [1] and 37.9% in assay [2].

Turning to `Cc1nc(C)c(/C=[N+](\[O-])C(C)(C)C)nc1C`, the result in assay [6] was Active. For the same compound, the inhibition in vivo at 3.25 mg/kg in the assay on Rattus norvegicus [7] amounted to 57.6%. Moreover, testing at 2000 µM in the assay with Platelet gave an inhibition of 30%. For the same compound, the Activity in assay [3] was found to be 96%; in the assay on Rattus norvegicus [8], 56.3%. For the same compound, the results for the inhibition in [1] and in assay [2] were 40% and 13.7%, respectively.

As to `CC(C)(C)/[N+]([O-])=C/c1ccccc1`, the inhibition at 2000 µM with Platelet came out at 33.9%. For the same compound, in [9], the result was inactive. Moreover, the results for the inhibition in [1] and in assay [2] were 25.1% and 15.8%, respectively. Further, the Activity in the assay on Rattus norvegicus [10] came to 31.1%.

For the compound `Cc1nc(C)c(C)nc1C` [LIGUSTRAZINE], the inhibition at 2000 µM in the assay on Platelet turned out to be 36.2%. Further, the Activity in the assay with Rattus norvegicus [11] came to 46.3%. Besides, the result in [9] was inactive. The inhibition in vivo at 2 mg/kg with Rattus norvegicus [12] was found to be 71.2%. Besides, the results for the inhibition in assay [1] and in assay [2] were 9% and 6.6%, respectively. In the assay on Rattus norvegicus [13], the inhibition in vivo at 1.2 mg/kg was determined as 50%.
